What all share (type): functional, organism-based
The test system of assay [1] is Influenza A virus. In words: Antiviral activity against influenza A (A/New York/18/2009 (H1N1)) virus after 30 mins by NA-star substrate based chemiluminescent assay. The following applies: 0.5 h. Summed up:
(§1)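 Titrated virus in NA-Star buffer (26 mM MES, 4 mM CaCl2, pH 6.0) was preincubated with ten half-log inhibitor dilutions (0.03–1,000 nM final) for 30 min at 37°C, then with substrate for 30 min at room temperature. Accelerator solution was added and luminescence read for 0.1 s. IC50 came from a Vmax·[1−x/(K+x)] fit, mean of ≥3 experiments.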

The subject of assay [2] is Influenza A virus. In words: Antiviral activity against influenza A (A/Washington/10/2008 (H1N1)) virus after 30 mins by NA-star substrate based chemiluminescent assay. The following applies: 0.5 h. Summed up:
as §1

The subject of assay [3] is Influenza A virus. Put plainly: Antiviral activity against influenza A (A/Washington/29/2009 (H1N1)) virus after 30 mins by NA-star substrate based chemiluminescent assay. The following applies: 0.5 h. Summed up: as §1
Assay [4] has as its system Influenza A virus. Put plainly: Antiviral activity against influenza A (A/Singapore/91/2009 (H1N1)) virus after 30 mins by MUNANA substrate based fluorometric assay. The following applies: 0.5 h. A digest of the protocol: (§2)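 Fluorometric NA inhibition with MUNANA (100 μM final). Titrated virus in NA-Star buffer (26 mM MES, 4 mM CaCl2, pH 6.0) was preincubated with ten half-log inhibitor dilutions (0.03–1,000 nM final) for 30 min at 37°C, then with substrate for 30 min at 37°C. The reaction was stopped with 0.1 M glycine in 25% ethanol, pH 10.7, and 4-methylumbelliferone was read at ex 365/em 450 nm. IC50 came from a Vmax·[1−x/(K+x)] fit, mean of ≥3 experiments.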

The subject of assay [5] is Influenza A virus. Put plainly: Antiviral activity against influenza A (A/New York/18/2009 (H1N1)) virus after 16 to 18 hrs by fetuin substrate based colorimetric assay. A digest of the protocol:
(§3)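 Colorimetric NA inhibition with fetuin substrate. Virus was diluted in NA-Star buffer (26 mM MES, 4 mM CaCl2, pH 6.0) to give OD549 of 0.4–0.8 after 18 h. It was preincubated with ten half-log inhibitor dilutions (0.03–1,000 nM final) for 1 h at 37°C, then with fetuin (5.5 mg/ml final) for 16–18 h at 37°C. Released sialic acid was read at 549 nm after periodate/TBA reaction and butanol extraction. IC50 came from a Vmax·[1−x/(K+x)] fit, mean of ≥2 experiments.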

The subject of assay [6] is Influenza A virus. In words: Antiviral activity against influenza A (A/North Carolina/02/2009 (H1N1)) virus after 30 mins by NA-star substrate based chemiluminescent assay. The following applies: 0.5 h. A digest of the protocol:
as §1

Assay [7] deals with Influenza A virus. Put plainly: Antiviral activity against influenza A (A/North Carolina/02/2009 (H1N1)) virus after 16 to 18 hrs by fetuin substrate based colorimetric assay. A digest of the protocol: as §3
The test system of assay [8] is Influenza A virus. Put plainly: Antiviral activity against influenza A (A/Washington/29/2009 (H1N1)) virus after 30 mins by MUNANA substrate based fluorometric assay. The following applies: 0.5 h. Summed up: as §2
Assay [9] concerns Influenza A virus. Put plainly: Antiviral activity against influenza A (A/Washington/29/2009 (H1N1)) virus after 16 to 18 hrs by fetuin substrate based colorimetric assay. A digest of the protocol:
as §3

Assay [10] concerns Influenza A virus. In words: Antiviral activity against influenza A (A/North Carolina/02/2009 (H1N1)) virus after 30 mins by MUNANA substrate based fluorometric assay. The following applies: 0.5 h. A digest of the protocol: as §2
Assay [11] deals with Influenza A virus. In words: Antiviral activity against influenza A (A/New York/18/2009 (H1N1)) virus after 30 mins by MUNANA substrate based fluorometric assay. The following applies: 0.5 h. A digest of the protocol: as §2
The test system of assay [12] is Influenza A virus. Put plainly: Antiviral activity against influenza A (A/Singapore/91/2009 (H1N1)) virus after 30 mins by NA-star substrate based chemiluminescent assay. The following applies: 0.5 h. Summed up: as §1
Assay [13] relates to Influenza A virus. Put plainly: Antiviral activity against influenza A (A/Washington/10/2008 (H1N1)) virus after 30 mins by MUNANA substrate based fluorometric assay. The following applies: 0.5 h. A digest of the protocol:
as §2

Assay [14] deals with Influenza A virus. In words: Antiviral activity against influenza A (A/Washington/10/2008 (H1N1)) virus after 16 to 18 hrs by fetuin substrate based colorimetric assay. Summed up:
as §3

Assay [15] has as its system Influenza A virus. In words: Antiviral activity against influenza A (A/Singapore/91/2009 (H1N1)) virus after 16 to 18 hrs by fetuin substrate based colorimetric assay. A digest of the protocol:
as §3

For orientation: IC50 means the concentration needed to halve the response being measured. Read a high IC50 as weaker potency. With `C/C=C\[C@@H]1C[C@H](C(=O)O)N[C@H]1[C@@H](NC(C)=O)[C@](C)(CCC)OC`, the IC50 with Influenza A virus [1] worked out at 0.43 nM; in the assay on Influenza A virus [2] it was 0.16 nM; in the assay on Influenza A virus [3] it was 0.35 nM; with Influenza A virus [4], 0.46 nM; with Influenza A virus [5], 0.9 nM; with Influenza A virus [6], 0.18 nM. Besides, the concentration for half-maximal inhibition (IC50) is 0.75 nM with Influenza A virus [7]; 0.53 nM in the assay with Influenza A virus [8]; 1.31 nM in the assay on Influenza A virus [9]; 0.51 nM with Influenza A virus [10]; 0.74 nM with Influenza A virus [11]; 0.27 nM with Influenza A virus [12]. Further, the IC50 in the assay on Influenza A virus [13] was 0.51 nM; in the assay on Influenza A virus [14] it was 1.03 nM; in the assay on Influenza A virus [15] it was 1.4 nM.

For `CO[C@@H]([C@@H]1OC(C(=O)O)=C[C@H](NC(=N)N)[C@H]1NC(C)=O)[C@H](O)CO` [LANINAMIVIR], the IC50 in the assay with Influenza A virus [1] worked out at 0.49 nM; in the assay on Influenza A virus [2], 0.14 nM; in the assay with Influenza A virus [3], 0.49 nM; in the assay on Influenza A virus [4], 0.51 nM; in the assay on Influenza A virus [5] it was 0.74 nM; in the assay with Influenza A virus [7], 0.86 nM. Moreover, the IC50 amounted to 0.74 nM in the assay with Influenza A virus [8]; 1.57 nM with Influenza A virus [9]; 0.61 nM in the assay with Influenza A virus [10]; 0.96 nM in the assay on Influenza A virus [11]; 0.3 nM in the assay on Influenza A virus [12]; 0.53 nM in the assay with Influenza A virus [13]. For the same compound, the IC50 with Influenza A virus [14] was determined as 0.79 nM; in the assay with Influenza A virus [15], 0.9 nM.

On to `CCC(CC)[C@H](NC(C)=O)[C@@H]1[C@H](O)[C@@H](C(=O)O)C[C@H]1NC(=N)N` [PERAMIVIR ANHYDROUS], for which the IC50 was 0.12 nM with Influenza A virus [1]; 0.11 nM in the assay on Influenza A virus [2]; 0.14 nM in the assay with Influenza A virus [3]; 0.14 nM in the assay with Influenza A virus [4]; 0.41 nM in the assay on Influenza A virus [5]; 0.08 nM in the assay on Influenza A virus [6]. For the same compound, the IC50 in the assay on Influenza A virus [7] stood at 0.7 nM; in the assay on Influenza A virus [8], 0.2 nM; in the assay on Influenza A virus [9] it was 0.49 nM; in the assay on Influenza A virus [10], 0.19 nM; in the assay on Influenza A virus [11], 0.32 nM; in the assay on Influenza A virus [12] it was 0.11 nM. Further, the IC50 was 0.18 nM in the assay with Influenza A virus [13], 0.75 nM with Influenza A virus [14] and 0.55 nM in the assay on Influenza A virus [15].
